Among the data in ChEMBL document CHEMBL5500387, “Design, synthesis of combretastatin A-4 piperazine derivatives as potential antitumor agents by inhibiting tubulin polymerization and inducing autophagy in HCT116 cells” (Eur J Med Chem, 2024) are logD and Activity values, retold here.

Structures are written as SMILES.

Series [1] can be described thus: Octanol-water partition coefficient, log P of the compound at pH 7.4 at 4 mg measured after 24 hrs by liquid chromatography. It counts as physicochemical. In a few lines:
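4 mg of compound was dissolved in 1 mL water-saturated n-octanol and held 24 h at room temperature, then centrifuged. The supernatant was mixed with an equal volume of octanol-saturated water, stood 24 h, centrifuged and the phases separated. Phase concentrations were measured by LC standard curves. log P = log(C_octanol/C_water). At least three independent runs.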

The subject of another series is HCT-116. Kind of series: Induction of autophagy in human HCT-116 cells transfected with mRFP-GFP-LC3 adenovirus assessed as increase in LC3 labeling by measuring increase in number of yellow dots measured after 24 hrs by immunofluorescence staining based confocal microscopic analysis. The class given is functional, cell-based. As to conditions: dose 0.1-0.3 µM. In a few lines:
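HCT116 cells on glass slides were infected with mRFP-GFP-LC3 adenovirus at 50% confluence and incubated 24 h. They were then treated 24 h with 0.1–0.3 μM or 0.1% DMSO. Fixed in 4% paraformaldehyde, mounted with DAPI, and yellow LC3 puncta imaged by confocal microscopy.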

The logD is the decadic logarithm of the distribution of all forms, ionised or not, between an organic phase and buffer at a given pH. High values mean higher lipophilicity, low ones lower lipophilicity. As for `COc1ccc(/C=C(/C(=O)N2CCN(c3ccc(C)cc3)CC2)c2cc(OC)c(OC)c(OC)c2)cc1O`, the logD at 24 h in series [1] is -0.013. Besides, the Activity entry in the series on HCT-116 is “Dose-Dependent Effect”.
